Measurements reported in ChEMBL document CHEMBL1143328, “Determination of 1-aryl-4-propylpiperazine pKa values: the substituent on aryl modulates basicity” (Bioorg Med Chem, 2009).

Assay: Dissociation constant, pKa by potentiometric titration method
Assay type: physicochemical
Method in brief: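 Each compound dissolved in ionic-strength-adjusted water (0.15 M), titrated with 0.5 M KOH up to pH 11. Steps capped at 0.2 pH units; each point recorded once drift fell below 0.002 pH/min. Electrode checked in pH 7.00 buffer and calibrated by blank titration daily.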

Compound | pKa
CCCN1CCN(c2ccccc2)CC1 | 7.96
CCCN1CCN(c2cccc(Cl)c2)CC1 | 7.83
CCCN1CCN(c2ccccc2C(F)(F)F)CC1 | 8.8
CCCN1CCN(c2ccccc2C#N)CC1 | 7.92
CCCN1CCN(c2cccc(C)c2)CC1 | 7.83
CCCN1CCN(c2cccc(O)c2)CC1 | 7.82
CCCN1CCN(c2ccc(C#N)cc2)CC1 | 7.78
CCCN1CCN(c2ccc(OC)cc2)CC1 | 7.88
CCCN1CCN(c2cccc(OC)c2)CC1 | 7.86
CCCN1CCN(c2ccccc2C)CC1 | 8.39
CCCN1CCN(c2cccc(C(N)=O)c2)CC1 | 7.76
CCCN1CCN(c2ccccc2[N+](=O)[O-])CC1 | 7.94
CCCN1CCN(c2ccc(O)cc2)CC1 | 7.92
CCCN1CCN(c2ccccc2Cl)CC1 | 8.07
CCCN1CCN(c2ccc(Cl)cc2)CC1 | 7.83
CCCN1CCN(c2ccc([N+](=O)[O-])cc2)CC1 | 7.59
CCCN1CCN(c2cccc(C#N)c2)CC1 | 7.67
CCCN1CCN(c2ccccc2C(N)=O)CC1 | 8.14
CCCN1CCN(c2ccc(C(N)=O)cc2)CC1 | 7.84
CCCN1CCN(c2ccc(C)cc2)CC1 | 7.92
CCCN1CCN(c2ccccc2O)CC1 | 8.05
CCCN1CCN(c2cccc(C(F)(F)F)c2)CC1 | 7.81
CCCN1CCN(c2cccc([N+](=O)[O-])c2)CC1 | 7.7
CCCN1CCN(c2ccc(C(F)(F)F)cc2)CC1 | 7.84
CCCN1CCN(c2ccccc2OC)CC1 | 8.29
